Reference: ChEMBL document CHEMBL1135939, “Studies on the synthesis and opioid agonistic activities of mitragynine-related indole alkaloids: discovery of opioid agonists structurally different from other opioid ligands” (J Med Chem, 2002)
Activity calls are given as the source filed them. The calls are words filed in the database; no cut-off is given here.

Legend:
Cavia porcellus [1] = species: Cavia porcellus; assay: % maximum inhibition is elicited when the response reaches plateau, calculated regarding electrically induced contraction in guinea pig ileum as 100%; no effect; type: functional
Procedure, shortened: (§1)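 Ileum from male Dunkin-Hartley guinea pigs (300–400 g) in bath at 37 °C bubbled with 95% O2/5% CO2. Tissue suitability checked with acetylcholine 3 μM. Transmural stimulation at 0.2 Hz, 0.3 ms, supramaximal voltage, isotonic recording. Cumulative concentration–response curves over 100 pM–30 μM. Twitch height measured before and after drug. Mean ± SEM from five to six animals.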

Cavia porcellus [2] = species: Cavia porcellus; assay: Relative inhibitory activity expressed as the percentage of the maximum inhibition by the compound against that of morphine; no effect; type: functional
Cavia porcellus [3] = species: Cavia porcellus; assay: activity evaluated by its ability to inhibit the electrically induced twitch contraction in guinea pig ileum, which is reversed by naloxone (300 nM); no effect; type: functional; procedure, shortened: as §1
Cavia porcellus [4] = species: Cavia porcellus; assay: Relative potency expressed as the percentage of the pD2 value against that of morphine; no effect; type: functional
Cavia porcellus [5] = species: Cavia porcellus; assay: % maximum inhibition is elicited when the response reaches plateau, calculated regarding electrically induced contraction in guinea pig ileum as 100% (P < 0.001); type: functional; procedure, shortened: as §1
Cavia porcellus [6] = species: Cavia porcellus; assay: Relative potency expressed as the percentage of the pD2 value against that of morphine; type: functional
Cavia porcellus [7] = species: Cavia porcellus; assay: activity evaluated by its ability to inhibit the electrically induced twitch contraction in guinea pig ileum, which is reversed by naloxone (300 nM)(P < 0.01); type: functional; procedure, shortened: as §1
Cavia porcellus [8] = species: Cavia porcellus; assay: Relative inhibitory activity expressed as the percentage of the maximum inhibition by the compound against that of morphine; type: functional
[9] = biological target: Mu-type opioid receptor (Cavia porcellus) (UniProt P97266); assay: Relative affinity evaluated for Opioid receptor mu 1
Procedure, shortened: (§2)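 From displacement Ki values in guinea pig brain membranes for μ ([3H]DAMGO), δ ([3H]DPDPE) and κ ([3H]U-69593) sites. Ka = 1/Ki. Relative affinity (%) = Ka for the subtype / (Kaμ + Kaδ + Kaκ).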

Mu-type opioid receptor = Mu-type opioid receptor (Cavia porcellus, UniProt P97266); assay: Binding affinity using guinea pig brain membrane preparations, towards Opioid receptor mu 1 using [3H]- DAMGO as radioligand
Procedure, shortened: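 Guinea pig whole-brain (minus cerebellum) membranes in 50 mM Tris-HCl pH 7.4 with 1 nM radioligand. [3H]DPDPE incubated 2 h and [3H]DAMGO 1.5 h, both at 25 °C. Nonspecific binding defined with 1 μM naltrindole (DPDPE) or 1 μM DAMGO (DAMGO). GF/B filtration, scintillation counting. 6–9 inhibitor concentrations; Ki by Cheng–Prusoff, given as pKi. 3–5 curves, each in triplicate.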

[10] = tested on: Delta-type opioid receptor; assay: Relative affinity evaluated for Opioid receptor delta 1; settings: Cavia porcellus; procedure, shortened: as §2
[11] = biological target: Kappa-type opioid receptor (Cavia porcellus, UniProt P41144); assay: Binding affinity using guinea pig brain membrane preparations, towards Opioid receptor kappa 1 using [3H]- U-69,593 as radioligand
Cavia porcellus [12] = species: Cavia porcellus; assay: % maximum inhibition is elicited when the response reaches plateau, calculated regarding electrically induced contraction in guinea pig ileum as 100%; type: functional; procedure, shortened: as §1
Cavia porcellus [13] = species: Cavia porcellus; assay: activity evaluated by its ability to inhibit the electrically induced twitch contraction in guinea pig ileum, which is reversed by naloxone (300 nM) (P < 0.001); type: functional; procedure, shortened: as §1
Cavia porcellus [14] = species: Cavia porcellus; assay: % inhibition of twitch contraction in electrically stimulated guinea pig ileum preparation; type: functional; procedure, shortened: as §1
Cavia porcellus [15] = species: Cavia porcellus; assay: activity evaluated by its ability to inhibit the electrically induced twitch contraction in guinea pig ileum, which is reversed by naloxone (300 nM)(P < 0.001); type: functional; procedure, shortened: as §1
Cavia porcellus [16] = species: Cavia porcellus; assay: Relative potency expressed as the percentage of the pD2 value against that of morphine; non specific; type: functional
Cavia porcellus [17] = species: Cavia porcellus; assay: activity evaluated by its ability to inhibit the electrically induced twitch contraction in guinea pig ileum, which is reversed by naloxone (300 nM); non specific; type: functional; procedure, shortened: as §1
Cavia porcellus [18] = species: Cavia porcellus; assay: % maximum inhibition is elicited when the response reaches plateau, calculated regarding electrically induced contraction in guinea pig ileum as 100%; non specific; type: functional; procedure, shortened: as §1
Cavia porcellus [19] = species: Cavia porcellus; assay: Relative inhibitory activity expressed as the percentage of the maximum inhibition by the compound against that of morphine; non specific; type: functional
Cavia porcellus [20] = species: Cavia porcellus; assay: % inhibition of twitch contraction at 3 uM in electrically stimulated guinea pig ileum preparation by; type: functional; procedure, shortened: as §1
Cavia porcellus [21] = species: Cavia porcellus; assay: % maximum inhibition is elicited when the response reaches plateau, calculated regarding electrically induced contraction in guinea pig ileum as 100%(P < 0.01); type: functional; procedure, shortened: as §1
Cavia porcellus [22] = species: Cavia porcellus; assay: % inhibition of twitch contraction at 0.1 uM in electrically stimulated guinea pig ileum preparation; type: functional; procedure, shortened: as §1
Cavia porcellus [23] = species: Cavia porcellus; assay: Effect of Corynantheidine (1 uM) on twitch contraction inhibited by morphine (1 uM) in guinea pig (P<0.05); type: functional
Cavia porcellus [24] = species: Cavia porcellus; assay: Effect of Corynantheidine (10 uM) on twitch contraction inhibited by Atropine (0.1 uM) in guinea pig; type: functional
Cavia porcellus [25] = species: Cavia porcellus; assay: Effect of Corynantheidine (10 uM) on twitch contraction inhibited by Verapamil (3 uM) in guinea pig; type: functional
Cavia porcellus [26] = species: Cavia porcellus; assay: Effect of Corynantheidine (10 uM) on twitch contraction inhibited by morphine (1 uM) in guinea pig (P<0.001); type: functional
Cavia porcellus [27] = species: Cavia porcellus; assay: Effect of Corynantheidine (1 uM) on twitch contraction inhibited by Atropine (0.1 uM) in guinea pig; type: functional
Cavia porcellus [28] = species: Cavia porcellus; assay: Effect of Corynantheidine (1 uM) on twitch contraction inhibited by Verapamil (3 uM) in guinea pig; type: functional
Cavia porcellus [29] = species: Cavia porcellus; assay: % maximum inhibition is elicited when the response reaches plateau, calculated regarding electrically induced contraction in guinea pig ileum as 100% (P<0.001); type: functional; procedure, shortened: as §1
Cavia porcellus [30] = species: Cavia porcellus; assay: activity evaluated by its ability to inhibit the electrically induced twitch contraction in guinea pig ileum, which is reversed by naloxone (300 nM); type: functional; procedure, shortened: as §1
Cavia porcellus [31] = species: Cavia porcellus; assay: % maximum inhibition is elicited when the response reaches plateau, calculated regarding electrically induced contraction in guinea pig ileum as 100%(P < 0.001); type: functional; procedure, shortened: as §1

Kappa-type opioid receptor, sequence (P41144 whole entry): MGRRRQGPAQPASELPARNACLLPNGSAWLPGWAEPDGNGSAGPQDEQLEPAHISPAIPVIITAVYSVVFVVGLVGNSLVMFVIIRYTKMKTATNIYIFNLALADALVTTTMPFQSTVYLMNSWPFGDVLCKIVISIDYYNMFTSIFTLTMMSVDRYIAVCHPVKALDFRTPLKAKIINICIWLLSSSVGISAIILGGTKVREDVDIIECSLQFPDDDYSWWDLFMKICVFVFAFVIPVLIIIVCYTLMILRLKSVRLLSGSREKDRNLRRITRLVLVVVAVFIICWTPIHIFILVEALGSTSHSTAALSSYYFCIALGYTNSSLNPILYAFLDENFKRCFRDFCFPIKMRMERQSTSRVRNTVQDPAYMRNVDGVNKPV
Mu-type opioid receptor (Cavia porcellus), sequence (P97266 whole entry): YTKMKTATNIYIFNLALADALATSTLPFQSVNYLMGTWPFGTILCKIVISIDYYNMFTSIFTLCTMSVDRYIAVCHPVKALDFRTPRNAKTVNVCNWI
Mu-type opioid receptor, sequence (P97266 whole entry): as above

Structure (SMILES): CC[C@@H]1CN2CCc3c([nH]c4cccc(OCOC)c34)[C@@H]2C[C@@H]1/C(=C\OC)C(=O)OC
- NE (Cavia porcellus [1]): inactive
- NE (Cavia porcellus [2]): inactive
- NE (Cavia porcellus [3]): inactive
- NE (Cavia porcellus [4]): inactive

Structure (SMILES): CC[C@@H]1CN2CC[C@@]3(OC(C)=O)C(=Nc4cccc(OC)c43)[C@@H]2C[C@@H]1/C(=C\OC)C(=O)OC
- Inhibition (Cavia porcellus [5]): 13.4%
- Relative potency (Cavia porcellus [6]): 21%
- pD2 (Cavia porcellus [7]): 6.5
- Inhibition (Cavia porcellus [8]): 15%

Structure (SMILES): CC[C@@H]1CN2CC[C@]3(Nc4cccc(OC)c4C3=O)[C@@H]2C[C@@H]1/C(=C\OC)C(=O)OC
- Relative affinity [9]: 97.1%
- Ki (Mu-type opioid receptor): 0.0871 nM
- Relative affinity [10]: 2.8%
- Ki [11]: 79.4 nM
- Inhibition (Cavia porcellus [12]): 83.5%
- Relative potency (Cavia porcellus [6]): 3467%
- pD2 (Cavia porcellus [13]): 8.71
- Inhibition (Cavia porcellus [8]): 96%

Structure (SMILES): CN1CC[C@]23c4c5ccc(O)c4O[C@H]2[C@@H](O)C=C[C@H]3[C@H]1C5 [MORPHINE]
- Inhibition (Cavia porcellus [12]): 87.2%
- Contraction (Cavia porcellus [14]): 27.4%
- Inhibition (Cavia porcellus [8]): 100%

Structure (SMILES): CC[C@@H]1CN2CC3=C(O)C4C(OC)=CC=CC4N=C3[C@@H]2C[C@@H]1/C(=C\OC)C(=O)OC (stereo partly specified)
- Inhibition (Cavia porcellus [12]): 74.1%
- Relative potency (Cavia porcellus [6]): 34%
- pD2 (Cavia porcellus [15]): 6.7
- Inhibition (Cavia porcellus [8]): 85%

Structure (SMILES): CC[C@@H]1CN2CCc3c([nH]c4cccc(OC(C)C)c34)[C@@H]2C[C@@H]1/C(=C\OC)C(=O)OC
- NS (Cavia porcellus [16]): non specific
- NS (Cavia porcellus [17]): non specific
- NS (Cavia porcellus [18]): non specific
- NS (Cavia porcellus [19]): non specific

Structure (SMILES): COc1ccc(CCN(C)CCCC(C#N)(c2ccc(OC)c(OC)c2)C(C)C)cc1OC (stereo unspecified)
- Contraction (Cavia porcellus [20]): 6.8%

Structure (SMILES): CC[C@@H]1CN2CCc3c([nH]c4cccc(OC)c34)[C@H]2C[C@@H]1/C(=C/OC)C(=O)OC
- Inhibition (Cavia porcellus [12]): 85.9%
- Relative potency (Cavia porcellus [6]): 2%
- pD2 (Cavia porcellus [15]): 5.4
- Inhibition (Cavia porcellus [8]): 101%

Structure (SMILES): CC[C@@H]1CN2CC[C@@]3(OC)C(=Nc4cccc(OC)c43)[C@@H]2C[C@@H]1/C(=C\OC)C(=O)OC
- Relative potency (Cavia porcellus [6]): 19%
- pD2 (Cavia porcellus [15]): 6.45
- Inhibition (Cavia porcellus [21]): 60.9%
- Inhibition (Cavia porcellus [8]): 70%

Structure (SMILES): CCOc1cccc2[nH]c3c(c12)CCN1C[C@@H](CC)[C@@H](/C(=C\OC)C(=O)OC)C[C@@H]31
- NS (Cavia porcellus [16]): non specific
- NS (Cavia porcellus [17]): non specific
- NS (Cavia porcellus [18]): non specific
- NS (Cavia porcellus [19]): non specific

Structure (SMILES): CN1[C@@H]2CC[C@H]1C[C@@H](OC(=O)C(CO)c1ccccc1)C2 (stereo partly specified) [ATROPINE]
- Contraction (Cavia porcellus [22]): 3.9%

Structure (SMILES): CC[C@@H]1CN2CCc3c([nH]c4ccccc34)[C@@H]2C[C@@H]1/C(=C\OC)C(=O)OC [CORYNANRHEIDINE]
- Relative affinity [9]: 95.8%
- Ki (Mu-type opioid receptor): 72.4 nM
- Relative affinity [10]: 1%
- Ki [11]: 2570 nM
- Contraction (Cavia porcellus [23]): 43%
- Contraction (Cavia porcellus [24]): 6.3%
- Contraction (Cavia porcellus [25]): 13.2%
- Contraction (Cavia porcellus [26]): 109.2%
- Contraction (Cavia porcellus [27]): 5.7%
- Contraction (Cavia porcellus [28]): 7%
- Inhibition (Cavia porcellus [29]): -18.1%
- Inhibition (Cavia porcellus [8]): -21%

Structure (SMILES): CC[C@@H]1CN2CCc3c([nH]c4cccc(O)c34)[C@@H]2C[C@@H]1/C(=C\OC)C(=O)OC
- Relative affinity [9]: 99.6%
- Ki (Mu-type opioid receptor): 12 nM
- Relative affinity [10]: < 0.1%
- Ki [11]: 2950 nM
- Inhibition (Cavia porcellus [5]): 49.4%
- Relative potency (Cavia porcellus [6]): 41%
- pD2 (Cavia porcellus [30]): 6.78
- Inhibition (Cavia porcellus [8]): 57%

Structure (SMILES): CC[C@@H]1CN2CCc3c([nH]c4cccc(OC(C)=O)c34)[C@@H]2C[C@@H]1/C(=C\OC)C(=O)OC
- Inhibition (Cavia porcellus [5]): 33.2%
- Relative potency (Cavia porcellus [6]): 2%
- pD2 (Cavia porcellus [30]): 5.39
- Inhibition (Cavia porcellus [8]): 38%

Structure (SMILES): CCO[C@]12CCN3C[C@@H](CC)[C@@H](/C(=C\OC)C(=O)OC)C[C@H]3C1=Nc1cccc(OC)c12
- Relative potency (Cavia porcellus [6]): 1%
- pD2 (Cavia porcellus [15]): 5.29
- Inhibition (Cavia porcellus [31]): 22.9%
- Inhibition (Cavia porcellus [8]): 26%

Structure (SMILES): CC[C@@H]1C[N+]2([O-])CCc3c([nH]c4cccc(OC)c34)[C@@H]2C[C@@H]1/C(=C\OC)C(=O)OC (stereo partly specified)
- Inhibition (Cavia porcellus [12]): -123.5%

Structure (SMILES): CC[C@@H]1CN2CCc3c([nH]c4cccc(OC)c34)[C@@H]2C[C@@H]1/C(=C\OC)C(=O)OC
- Relative affinity [9]: 88.7%
- Ki (Mu-type opioid receptor): 7.24 nM
- Relative affinity [10]: 10.7%
- Ki [11]: 1100 nM
- Inhibition (Cavia porcellus [12]): 83.1%
- Relative potency (Cavia porcellus [6]): 26%
- pD2 (Cavia porcellus [7]): 6.59
- Inhibition (Cavia porcellus [8]): 95%

Structure (SMILES): CC[C@@H]1CN2CC[C@@]3(O)C(=Nc4cccc(OC)c43)[C@@H]2C[C@@H]1/C(=C\OC)C(=O)OC
- Relative affinity [9]: 83.3%
- Ki (Mu-type opioid receptor): 13.5 nM
- Relative affinity [10]: 6.6%
- Ki [11]: 123 nM
- Inhibition (Cavia porcellus [12]): 86.3%
- Relative potency (Cavia porcellus [6]): 1071%
- pD2 (Cavia porcellus [13]): 8.2
- Inhibition (Cavia porcellus [8]): 99%
